For data set [1], the system named is subjects with PNH. Kind of data set: Hemolytic markers. Type of data set: in vivo, human.
The subject of data set [2] is subjects with PNH. Nature of the data set: Packed RBC transfusions, PHAROAH. It is filed as in vivo, human. In short, it runs like this: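 Packed RBC transfusions given to each cohort 4 subject were recorded throughout the study. […] Pegcetacoplan was given at 270 mg/d SC, and dosing could be increased with Sponsor approval.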
Data set [3] in a line: Pegcetacoplan serum concentrations. Type of data set: in vivo, human. The note with it: single-dose phase, SC 25 or 50 mg (cohorts 1 and 2).
The target in another data set is C3 (Homo sapiens, UniProt P01024). Nature of the data set: Serum C3 levels, PHAROAH. It is filed as in vivo. The method in brief: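 Values were judged against the reference range in use at each time point. For one subject, pegcetacoplan dosing was suspended between days 29 and 56 and resumed at 180 mg/d on day 57. Individual data were plotted over time.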
Sequence of C3 (P01024 23-1663): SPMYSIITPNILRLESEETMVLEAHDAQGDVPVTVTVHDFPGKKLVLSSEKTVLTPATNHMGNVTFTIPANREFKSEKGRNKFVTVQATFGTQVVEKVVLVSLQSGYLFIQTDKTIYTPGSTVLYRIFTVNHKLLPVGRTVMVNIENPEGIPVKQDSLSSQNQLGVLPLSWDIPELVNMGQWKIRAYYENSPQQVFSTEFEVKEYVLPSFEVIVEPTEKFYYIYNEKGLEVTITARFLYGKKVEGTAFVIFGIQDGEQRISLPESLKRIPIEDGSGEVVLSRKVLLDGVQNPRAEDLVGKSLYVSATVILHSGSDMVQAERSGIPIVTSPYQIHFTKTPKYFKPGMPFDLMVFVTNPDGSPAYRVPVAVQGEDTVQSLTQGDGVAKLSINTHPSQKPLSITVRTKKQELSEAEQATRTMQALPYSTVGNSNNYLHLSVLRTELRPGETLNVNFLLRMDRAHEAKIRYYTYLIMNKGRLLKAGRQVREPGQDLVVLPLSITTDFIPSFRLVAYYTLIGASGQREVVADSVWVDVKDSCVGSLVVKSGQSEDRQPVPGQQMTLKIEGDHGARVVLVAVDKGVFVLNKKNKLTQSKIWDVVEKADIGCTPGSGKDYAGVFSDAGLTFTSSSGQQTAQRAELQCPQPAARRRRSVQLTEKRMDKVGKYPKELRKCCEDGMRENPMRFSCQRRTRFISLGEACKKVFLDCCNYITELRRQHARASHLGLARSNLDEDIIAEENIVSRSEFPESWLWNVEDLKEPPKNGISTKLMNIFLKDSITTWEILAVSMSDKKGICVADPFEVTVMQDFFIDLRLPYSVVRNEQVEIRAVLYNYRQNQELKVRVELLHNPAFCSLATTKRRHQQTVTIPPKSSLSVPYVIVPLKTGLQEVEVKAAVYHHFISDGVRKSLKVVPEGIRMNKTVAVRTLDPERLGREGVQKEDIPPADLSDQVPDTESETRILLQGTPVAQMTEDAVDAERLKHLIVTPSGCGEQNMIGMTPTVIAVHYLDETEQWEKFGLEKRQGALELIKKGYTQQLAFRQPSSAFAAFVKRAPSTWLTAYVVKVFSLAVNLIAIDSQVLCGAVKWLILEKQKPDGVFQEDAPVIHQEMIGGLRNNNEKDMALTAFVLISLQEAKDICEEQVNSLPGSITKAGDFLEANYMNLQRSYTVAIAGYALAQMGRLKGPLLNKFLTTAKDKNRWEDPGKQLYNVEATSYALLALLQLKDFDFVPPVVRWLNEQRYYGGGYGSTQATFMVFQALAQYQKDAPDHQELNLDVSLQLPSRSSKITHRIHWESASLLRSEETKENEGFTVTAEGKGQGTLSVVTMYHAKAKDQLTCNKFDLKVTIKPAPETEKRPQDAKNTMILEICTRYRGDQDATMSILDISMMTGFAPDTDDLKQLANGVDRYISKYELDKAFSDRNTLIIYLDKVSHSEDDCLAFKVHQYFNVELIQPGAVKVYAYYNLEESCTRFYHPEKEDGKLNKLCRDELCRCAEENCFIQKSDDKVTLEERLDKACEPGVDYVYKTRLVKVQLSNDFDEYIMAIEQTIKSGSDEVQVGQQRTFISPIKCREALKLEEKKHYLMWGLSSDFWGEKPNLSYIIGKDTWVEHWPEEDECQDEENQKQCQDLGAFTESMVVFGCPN
The test system of another data set is PNH RBCs. It is filed as in vivo, human. The method in brief:
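Whole-blood flow cytometry. RBCs were gated with FITC anti-human glycophorin A, and CD59 was detected with PE anti-CD59 to classify type II (partial) and type III (complete) deficient cells. C3 deposition was detected with biotinylated anti-human C3d plus streptavidin-APC. Matched mouse IgG isotype controls were included.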

For a further data set, the system named is classical pathway. Nature of the data set: CH50 assay, hemolytic activity of the classical pathway, PHAROAH. Type of data set: in vivo, human. Conditions: six subjects, first year of treatment, with eculizumab. In short, it runs like this: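 Results were reported in complement activity enzyme units or U/mL, as the laboratory changed units during the study. Each value was judged against the reference range in use at that time point. Individual subject data were plotted over time.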

The test system of the next data set is alternative pathway. Nature of the data set: AH50 assay, hemolytic activity of the alternative pathway, PHAROAH. Type of data set: in vivo, human.
[4] abbreviates: subject 12, day 421, after initial attempt to discontinue eculizumab with no increase in pegcetacoplan dosing.

Consider one substance from publication PMC7693064 (American Journal of Hematology, 2020).

With pegcetacoplan, the “Subjects with hemoglobin levels within reference range 11.1-15.9 g/dL” value in the data set with subjects with PNH [1] (after 2 years of treatment, four remaining subjects) is listed as “three of the four”. Besides, in the data set on subjects with PNH [1] (cohort 4), the “Reticulocyte count, change during the study” value was “reductions were observed in all subjects” and the “Total bilirubin levels, change during the study” value is on record as “Decreases in total bilirubin levels were observed in all subjects”. The Hemoglobin levels entry in the data set with subjects with PNH [1] (cohort 4, all six subjects) is on record as “increased in all subjects by day 29”. Besides, the “LDH levels during treatment” value in the data set with subjects with PNH [1] (cohort 4, with some fluctuations) is recorded as “remained stable”. Also, in the data set with subjects with PNH [1] (setting [4]), the LDH level was 1571 U/L and the Total bilirubin level is 2.3 mg/dL. The Transfusion avoidance result with subjects with PNH [2] (four subjects who completed the study) is “achieved in all four subjects”. Besides, the “Packed RBC transfusions received during the study” value in the data set on subjects with PNH [2] (subject 9, seven given before steady state or after pegcetacoplan was suspended) was “nine”. Besides, in data set [3], the “Time of peak serum concentration” value is given as “a week after dosing”. Also, at C3 (all subjects in cohort 4), the “Serum C3 levels, change” value is “increase”. Further, the “Serum C3 level” value at C3 (subject 11, day 29) is 415 mg/dL. At C3 (subject 11, day 57, after suspension of pegcetacoplan dosing), the “Serum C3 level” value turned out to be 107 mg/dL. Moreover, the “Deposition of C3 fragments on the surface of type II and III RBCs” value in the data set on PNH RBCs (all subjects in cohort 4) is listed as “decrease”. In the data set with PNH RBCs (five subjects, by day 85), the “Type II and III cells as a proportion of the clonal distribution of total RBCs” value is on record as above 90%. Further, the “Effect on CH50” value with classical pathway is “No significant effect”. For the same substance, the AH50 levels result in the data set with alternative pathway (after eculizumab discontinuation) is on record as “increased following eculizumab discontinuation”. In addition, in the data set on alternative pathway (last evaluation time point, four subjects who completed the study), the “Subjects with AH50 levels within the 77-159 U/mL reference range” value is reported as “two of the four”.
